In ChEMBL document CHEMBL3779860, “A Designed Tryptophan- and Lysine/Arginine-Rich Antimicrobial Peptide with Therapeutic Potential for Clinical Antibiotic-Resistant Candida albicans Vaginitis” (J Med Chem, 2016):
The source made the active and inactive calls. The calls are words filed in the database; no cut-off is given here.

What was measured:
Candida albicans [1] = assay: Antimicrobial activity against antibiotic resistant Candida albicans clinical isolate 08032821 compound treated in PBS solution measured after 36 hrs by disc diffusion method; type: functional; details: isolate 08032821, 36 h
How it was run: (§1)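 Salt-tolerance test: peptide at 2 mg/mL was prepared in sterile ddH2O, in 150 mM NaCl, or in PBS (150 mM NaCl, 2.7 mM KCl, 1.5 mM KH2PO4, 8 mM K2HPO4, pH 7.2). Anti-C. albicans activity was then assessed by inhibition zone on Sabouraud medium with 0.7% agar.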

Candida albicans [2] = assay: Antimicrobial activity against antibiotic resistant Candida albicans clinical isolate 08030809 compound treated in NaCl solution measured after 36 hrs by disc diffusion method; type: functional; details: isolate 08030809, 36 h; how it was run: as §1
Candida albicans [3] = assay: Antimicrobial activity against antibiotic resistant Candida albicans clinical isolate 08032815 compound treated in NaCl solution measured after 36 hrs by disc diffusion method; type: functional; details: isolate 08032815, 36 h; how it was run: as §1
[4] = Ratio of HC50 for human RBC to MIC for Candida albicans ATCC 2002
HEK293 = assay: Cytotoxicity against HEK293 cells assessed as cell viability at 0.39 to 100 ug/ml after 24 hrs by MTT assay; type: cell-based; details: human, hek293, 24 h
How it was run: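 HEK293 seeded at 1 × 10^5 cells/mL in DMEM with 10% fetal calf serum and penicillin-streptomycin, 37 °C, 5% CO2. Cells exposed to sample for 24 h, then given MTT (5 mg/mL); formazan dissolved in DMSO and read at 570 nm. Done in triplicate.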

Candida albicans [5] = assay: Antimicrobial activity against antibiotic resistant Candida albicans clinical isolate 08030809 after 16 hrs by broth dilution method; type: functional; details: isolate 08030809, 16 h
How it was run: (§2)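 Broth microdilution in Sabouraud liquid medium. Samples are stocks in 0.9% NaCl, 10 µL added to 90 µL broth plus 100 µL of 2 × 10^5 CFU/mL yeast suspension. Incubated 16 h at 28°C, growth read by A600. MIC is the lowest concentration completely inhibiting growth; mean of three independent experiments.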

Candida albicans [6] = assay: Antimicrobial activity against antibiotic resistant Candida albicans clinical isolate 08022821 after 16 hrs by broth dilution method; type: functional; details: isolate 08022821, 16 h; how it was run: as §2
Candida albicans [7] = assay: Antimicrobial activity against antibiotic resistant Candida albicans clinical isolate 08032815 after 16 hrs by broth dilution method; type: functional; details: isolate 08032815, 16 h
How it was run: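 Broth dilution MIC. Samples were serially diluted in 0.9% NaCl and mixed with Sabouraud broth and yeast suspension at 2 × 10^5 CFU/mL, then incubated 16 h at 28°C. Growth was read at 600 nm. MIC is the lowest concentration giving complete growth inhibition, reported as mean of three independent experiments.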

[8] = Hemolytic activity in human RBC after 30 mins; type: ADME, cell-based, Erythrocyte
How it was run: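 Serial dilutions were incubated with human erythrocytes for 30 min at 37°C. Supernatant absorbance was read at 540 nm after centrifugation. Hemolysis is expressed as % of the 1% Triton X-100 lysis value, pooled from three independent experiments. The highest concentration tested was 320 µg/mL.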

Escherichia coli = assay: Antimicrobial activity against Escherichia coli ATCC 25922 assessed as inhibition of […] growth after 16 hrs by broth dilution method; type: functional; details: ATCC 25922, 16 h
How it was run: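 Broth dilution in LB broth; 100 µL of 2 × 10^5 CFU/mL bacterial suspension plus 10 µL sample (stock series in 0.9% NaCl) in 90 µL broth, 37°C for 16 h. Growth read as A600; MIC is the lowest concentration completely inhibiting growth. Mean of three independent experiments run in duplicate.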

Candida albicans [9] = assay: Antimicrobial activity against antibiotic resistant Candida albicans clinical isolate 08030809 assessed as clone count at MIC after 6 hrs by colony counting assay (reference value: 14536 +/- 2467 CFU); type: functional
Candida albicans [10] = assay: Antimicrobial activity against antibiotic resistant Candida albicans clinical isolate 08030809 assessed as clone count at 5 times MIC after 12 hrs by colony counting assay (reference value: 54153 +/- 8769 CFU); type: functional
Candida albicans [11] = assay: Antimicrobial activity against antibiotic resistant Candida albicans clinical isolate 08030809 assessed as clone count at MIC after 10 mins by colony counting assay (reference value: 102 +/- 11 CFU); type: functional
Mus musculus [12] = assay: (§3) Antiinflammatory activity in antibiotic resistant Candida albicans clinical isolate 08030809 induced mouse vaginitis model assessed as microabscess number in vaginal tissue at 20 ug administered as intravaginal instillation measured on day 6 by hematoxylin-eosin staining based microscopic method (reference value: 61); type: functional, Vagina
How it was run: (§4)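 Mice given weekly subcutaneous estradiol valerate (0.5 mg in 0.1 mL vegetable oil) 72 h before infection. Infected intravaginally with 20 µL of 10^7 CFU/mL C. albicans 08030809. Intravaginal instillation of 20 µL daily for 16 days. Vaginal canals excised after lavage, formalin-fixed, paraffin-embedded, HE-stained. Microabscesses counted per high-power field over 6 fields per section, three independent experiments.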

Mus musculus [13] = assay: Antiinflammatory activity in antibiotic resistant Candida albicans clinical isolate 08030809 induced mouse vaginitis model assessed as reduction in IL-10 secretion in vaginal tissue administered as intravaginal instillation measured on day 10 by ELISA; type: functional, organism-based; details: Vagina
How it was run: (§5)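 Same estradiol-primed mouse model, infected intravaginally with C. albicans 08030809 and treated by intravaginal instillation (20 µL/mouse). Vaginal canals excised on day 10 of treatment and homogenised in 0.9% NaCl. Supernatant taken after 2,000 g for 15 min. TNF-α, IL-6, IL-1β and IL-10 measured by ELISA. Mean ± SE of three independent experiments; unpaired t-test versus vehicle.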

Mus musculus [14] = assay: Antiinflammatory activity in antibiotic resistant Candida albicans clinical isolate 08030809 induced mouse vaginitis model assessed as reduction in microabscess number in vaginal tissue at 50 ug administered as intravaginal instillation measured after 16 days by hematoxylin-eosin staining based microscopic method; type: functional, organism-based; details: Vagina; how it was run: as §4
Mus musculus [15] = assay: as §3, with “after 16 days” for “on day 6”; type: functional, Vagina; how it was run: as §4
Mus musculus [16] = assay: Antiinflammatory activity in antibiotic resistant Candida albicans clinical isolate 08030809 induced mouse vaginitis model assessed as reduction in TNF-alpha secretion in vaginal tissue administered as intravaginal instillation measured on day 10 by ELISA; type: functional, organism-based; details: Vagina; how it was run: as §5
Candida albicans [17] = assay: Antimicrobial activity against antibiotic resistant Candida albicans clinical isolate 08030809 in mouse vaginitis model assessed as colony count in lavage liquid of vagina at 20 ug administered as intravaginal instillation measured on day 16; type: functional
Candida albicans [18] = assay: Antimicrobial activity against antibiotic resistant Candida albicans clinical isolate 08030809 in mouse vaginitis model assessed as decrease in colony count in lavage liquid of vagina administered as intravaginal instillation measured on day 1, 6, 11, 16; type: functional, organism-based
Candida albicans [19] = assay: Effect on cell morphology in antibiotic resistant Candida albicans clinical isolate 08030809 assessed as cell membrane perforation at MIC to 2.5 times MIC after 30 mins by scanning electron microscopy; type: functional, organism-based
How it was run: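 Exponential-phase C. albicans 08030809 was washed in PBS and resuspended in Sabouraud medium. Cells were treated 30 min at 37°C alongside a vehicle control. They were then fixed in 2.5% glutaraldehyde (4°C, 2 h) and 1% osmium tetroxide, dehydrated through graded ethanol, freeze-dried from tert-butanol, gold-coated and imaged by SEM. Images are typical of three experiments.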

## H-VKRWKKWRWKWKKWV-NH2
Candida albicans [1]
  MIC: 2.65 µg/mL
Candida albicans [2]
  MIC: 1.4 µg/mL
Candida albicans [3]
  MIC: 2.79 µg/mL
[4]
  Ratio: 542
HEK293
  Activity: Non-toxic
Candida albicans [5]
  MIC: 1.4 µg/mL
Candida albicans [6]
  MIC: 3.13 µg/mL
Candida albicans [7]
  MIC: 2.79 µg/mL
[8]; erythrocyte, 0.5 h
  HC10: > 320 µg/mL
[8]; red blood cells
  HC50 at 0.5 h: > 320 µg/mL
Escherichia coli
  MIC: 9.38 µg/mL
Candida albicans [9]
  Activity: 0 CFU
Candida albicans [10]
  Activity: 0 CFU
Candida albicans [11]
  Activity: 15 CFU
Mus musculus [12]
  Activity: 16
Mus musculus [13]
  Activity: Dose-dependent effect
Mus musculus [14]
  Activity: Active
Mus musculus [15]
  Activity: <3
Mus musculus [16]
  Activity: Dose-dependent effect
Candida albicans [17]
  Activity: 5.4 ×10³ CFU/ml
Candida albicans [18]
  inhibition: Dose-dependent effect
Candida albicans [19]
  Activity: Active
